Converted amounts (≈) assume the structure as drawn. Some results are limits rather than exact numbers.

Common to all, as to type: functional
The subject of test [1] is Staphylococcus aureus. As to the kind of experiment: Antibacterial activity against methicillin-resistant Staphylococcus aureus isolate 5735. In short, it runs like this: (§1)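 MICs by broth microdilution in cation-adjusted Mueller-Hinton broth, following CLSI guidelines. Test isolates were clinical VRE (E. faecium), MRSA and VRSA recovered from patient sites or from nephrostomy tube biofilm. Biofilm isolates were obtained by PBS lumen washes of tube segments, dilution in Butterfield buffer and plating on selective and blood agars at 35°C for 24 to 48 h.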

Test [2] concerns Staphylococcus aureus. The test can be described thus: Antibacterial activity against methicillin-resistant Staphylococcus aureus isolate 5736. In short, it runs like this: as §1
Test [3] deals with Staphylococcus aureus. As to the kind of experiment: Antibacterial activity against methicillin-resistant Staphylococcus aureus isolate 5733. In short, it runs like this: as §1
Test [4] relates to Staphylococcus aureus. The test can be described thus: Antibacterial activity against methicillin-resistant Staphylococcus aureus isolate 5739. In short, it runs like this:
as §1

The test system of test [5] is Staphylococcus aureus. The test can be described thus: Antibacterial activity against vancomycin-resistant Staphylococcus aureus isolate 5734. In outline:
as §1

Test [6] relates to Staphylococcus aureus. As to the kind of experiment: Antibacterial activity against vancomycin-resistant Staphylococcus aureus isolate 595. In outline: as §1
The test system of test [7] is Staphylococcus aureus. As to the kind of experiment: Antibacterial activity against methicillin-resistant Staphylococcus aureus isolate 5737. In outline:
as §1

Test [8] concerns Staphylococcus aureus. The test can be described thus: Antibacterial activity against vancomycin-resistant Staphylococcus aureus isolate 2514. In outline:
as §1

Test [9] has as its system Staphylococcus aureus. As to the kind of experiment: Antibacterial activity against methicillin-resistant Staphylococcus aureus isolate 2513. In short, it runs like this: as §1
Test [10] relates to Staphylococcus aureus. The test can be described thus: Antibacterial activity against methicillin-resistant Staphylococcus aureus isolate 2530. In outline:
as §1

The test system of test [11] is Enterococcus faecium. As to the kind of experiment: Antibacterial activity against Enterococcus faecium isolate 5749.
Test [12] deals with Enterococcus faecium. As to the kind of experiment: Antibacterial activity against Enterococcus faecium isolate 5752. In short, it runs like this:
as §1

The subject of test [13] is Enterococcus faecalis. As to the kind of experiment: Antibacterial activity against Enterococcus faecalis isolate 5745.
The test system of test [14] is Enterococcus faecium. The test can be described thus: Antibacterial activity against Enterococcus faecium isolate 5750.
The test system of test [15] is Enterococcus faecium. The test can be described thus: Antibacterial activity against Enterococcus faecium isolate 2547. In outline:
as §1

Test [16] has as its system Enterococcus faecalis. The test can be described thus: Antibacterial activity against Enterococcus faecalis isolate 5742.
Test [17] deals with Enterococcus faecium. As to the kind of experiment: Antibacterial activity against Enterococcus faecium isolate 5753.
The test system of test [18] is Enterococcus faecium. The test can be described thus: Antibacterial activity against Enterococcus faecium isolate 5751.
Test [19] deals with Enterococcus faecalis. The test can be described thus: Antibacterial activity against Enterococcus faecalis isolate 5744.
The test system of test [20] is Enterococcus faecalis. The test can be described thus: Antibacterial activity against Enterococcus faecalis isolate 5746.
The test system of test [21] is Enterococcus faecalis. As to the kind of experiment: Antibacterial activity against Enterococcus faecalis isolate 5743.

Regarding `C[C@H]1COc2c(N3CCN(C)CC3)c(F)cc3c(=O)c(C(=O)O)cn1c23.C[C@H]1COc2c(N3CCN(C)CC3)c(F)cc3c(=O)c(C(=O)O)cn1c23.O` [LEVOFLOXACIN], the MIC with Staphylococcus aureus [1], with Staphylococcus aureus [2], in the test on Staphylococcus aureus [3], against Staphylococcus aureus [4], in the test with Staphylococcus aureus [5] and against Staphylococcus aureus [6] was 16 µg/mL throughout. Besides, the MIC against Staphylococcus aureus [7], with Staphylococcus aureus [8], in the test on Staphylococcus aureus [9] and against Staphylococcus aureus [10] was 16 µg/mL each time.

As for `CN(C)c1ccc(O)c2c1C[C@H]1C[C@H]3[C@H](N(C)C)C(O)=C(C(N)=O)C(=O)[C@@]3(O)C(O)=C1C2=O` [MINOCYCLINE], the MIC was found to be 16 µg/mL (≈ 35 µM) against Enterococcus faecium [11]; 32 µg/mL (≈ 69.9 µM) against Enterococcus faecium [12]; 8 µg/mL (≈ 17.5 µM) in the test with Enterococcus faecalis [13]; 32 µg/mL (≈ 69.9 µM) against Enterococcus faecium [14]; 32 µg/mL (≈ 69.9 µM) against Enterococcus faecium [15]; 8 µg/mL (≈ 17.5 µM) in the test on Enterococcus faecalis [16]. Further, the MIC is 16 µg/mL (≈ 35 µM) with Enterococcus faecium [17]; 16 µg/mL (≈ 35 µM) with Enterococcus faecium [18]; 16 µg/mL (≈ 35 µM) in the test with Enterococcus faecalis [19]; 0.12 µg/mL (≈ 0.262 µM) with Enterococcus faecalis [20]; 8 µg/mL (≈ 17.5 µM) in the test on Enterococcus faecalis [21].

As for `CC1(C)S[C@@H]2[C@H](NC(=O)Cc3ccccc3)C(=O)N2[C@H]1C(=O)O` [PENICILLIN G], the minimum inhibitory concentration (MIC) was 128 µg/mL (≈ 383 µM) in the test on Enterococcus faecium [11]; 128 µg/mL (≈ 383 µM) in the test with Enterococcus faecium [12]; 2 µg/mL (≈ 5.98 µM) against Enterococcus faecalis [13]; 256 µg/mL (≈ 766 µM) against Enterococcus faecium [14]; 128 µg/mL (≈ 383 µM) in the test on Enterococcus faecium [15]; 2 µg/mL (≈ 5.98 µM) against Enterococcus faecalis [16]. Moreover, the MIC in the test on Enterococcus faecium [17] came to 256 µg/mL (≈ 766 µM); against Enterococcus faecium [18], 256 µg/mL (≈ 766 µM); in the test with Enterococcus faecalis [19], 2 µg/mL (≈ 5.98 µM); in the test on Enterococcus faecalis [20] it was 2 µg/mL (≈ 5.98 µM); against Enterococcus faecalis [21], 2 µg/mL (≈ 5.98 µM).

As for `CN[C@H](CC(C)C)C(=O)N[C@H]1C(=O)N[C@@H](CC(N)=O)C(=O)N[C@H]2C(=O)N[C@H]3C(=O)N[C@H](C(=O)N[C@H](C(=O)O)c4cc(O)cc(O)c4-c4cc3ccc4O)[C@H](O)c3ccc(c(Cl)c3)Oc3cc2cc(c3O[C@@H]2O[C@H](CO)[C@@H](O)[C@H](O)[C@H]2O[C@H]2C[C@](C)(N)[C@H](O)[C@H](C)O2)Oc2ccc(cc2Cl)[C@H]1O` [VANCOMYCIN], the MIC worked out at 2 µg/mL (≈ 1.38 µM) in the test on Enterococcus faecalis [13]; 256 µg/mL (≈ 177 µM) in the test on Enterococcus faecium [14]; 64 µg/mL (≈ 44.2 µM) in the test with Staphylococcus aureus [6]; 2 µg/mL (≈ 1.38 µM) in the test with Enterococcus faecalis [16]; 256 µg/mL (≈ 177 µM) in the test with Enterococcus faecium [17]; 32 µg/mL (≈ 22.1 µM) with Staphylococcus aureus [8]. In addition, the MIC against Enterococcus faecium [18] is 256 µg/mL (≈ 177 µM); in the test on Enterococcus faecalis [19] it was 2 µg/mL (≈ 1.38 µM); in the test with Enterococcus faecalis [20], 2 µg/mL (≈ 1.38 µM); in the test on Enterococcus faecalis [21], 2 µg/mL (≈ 1.38 µM).

For `O=C(N[C@H](CO)[C@H](O)c1ccc([N+](=O)[O-])cc1)C(Cl)Cl` [CHLORAMPHENICOL], the minimum inhibitory concentration (MIC) in the test with Enterococcus faecium [11] came out at 4 µg/mL (≈ 12.4 µM); against Enterococcus faecium [12] it was 8 µg/mL (≈ 24.8 µM); with Enterococcus faecalis [13], 8 µg/mL (≈ 24.8 µM); with Enterococcus faecium [14] it was 8 µg/mL (≈ 24.8 µM); with Enterococcus faecium [15], 8 µg/mL (≈ 24.8 µM); against Enterococcus faecalis [16], 8 µg/mL (≈ 24.8 µM). For the same molecule, the minimum inhibitory concentration (MIC) is 4 µg/mL (≈ 12.4 µM) with Enterococcus faecium [17]; ≤ 2 µg/mL in the test with Enterococcus faecium [18]; 16 µg/mL (≈ 49.5 µM) in the test with Enterococcus faecalis [19]; 16 µg/mL (≈ 49.5 µM) with Enterococcus faecalis [20]; 8 µg/mL (≈ 24.8 µM) in the test on Enterococcus faecalis [21].

Take `CCC[C@@H]1C[C@@H](C(=O)N[C@@H]([C@H]2O[C@H](SC)[C@H](O)[C@@H](O)[C@H]2O)[C@H](C)Cl)N(C)C1` [CLINDAMYCIN]: the minimum inhibitory concentration (MIC) was > 8 µg/mL in the test on Staphylococcus aureus [1]; > 8 µg/mL in the test with Staphylococcus aureus [2]; > 8 µg/mL in the test on Staphylococcus aureus [3]; ≤ 0.12 µg/mL with Staphylococcus aureus [4]; > 8 µg/mL against Staphylococcus aureus [5]; > 8 µg/mL against Staphylococcus aureus [6]. Also, the MIC with Staphylococcus aureus [7] is ≤ 0.12 µg/mL; with Staphylococcus aureus [8] it was > 8 µg/mL; in the test with Staphylococcus aureus [9] it was > 8 µg/mL; with Staphylococcus aureus [10], ≤ 0.12 µg/mL.

The values are drawn from ChEMBL document CHEMBL1142154, “High-level vancomycin-resistant Staphylococcus aureus isolates associated with a polymicrobial biofilm” (2007).
